# Calls of active or inactive are those of the source.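 The calls were made as follows, unless noted: active = fluorescence slope higher than the sample average by over 3 SD (cut at about -0.22 in these data, passing the limit was not always enough); inactive = the rest.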
# What was measured:
# [1] = inhibitors of TNFa-induced NFkB p65 translocation, primary screen, imaging, HUVEC, MLSMR starter and 10KST1 sets (AID 438;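 active = inhibition above 20% together with a positive visual image hit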;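 also: compound added about 3h40 before a 20 min TNFalpha stimulation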;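 as to inhibition: signal is the nuclear over cytoplasmic p65 intensity ratio per well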); details: HUVEC TNFa-induced p65 nuclear translocation; cell count: measured here: nuclei count (cytotoxicity indicator), at 2.08 µM; inhibition: at 2 µM, stronger effect = higher value, 0% TNFa-plus-vehicle, 100% no-TNFa wells
# [2] = reduction of polyQ htt aggregates in cells – imaging, exon1htt(103Q)mCFP cells, high-content imaging, primary screen (AID 483;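 active = visual image review flags a hit and inhibition of aggregation exceeds 20%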;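 also: compound exposure lasted 3 days before fixation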;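 as to nuclei count: percent of the per-plate median nuclei count of sample wells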); details: exon1htt(103Q)mCFP cell line, aggregate imaging, at 2 µM; inhibition of aggregation: stronger effect = higher value; nuclei count: measured here: cell count, toxicity
# [3] = endothelial E-selectin expression blockers – imaging, HUVEC, immunofluorescence, MLSMR starter and 10KST1 sets, primary screen (AID 487;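 active = visually confirmed hit in the image check and inhibition above 20%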;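 as to inhibition: signal is fraction of cell area covered by stained E-selectin grains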;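 as to nuclei count: 100% = median nuclei count of all wells on the same plate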); details: HUVEC TNFalpha-induced E-selectin immunofluorescence imaging, at 2 µM; inhibition: stronger effect = higher value; nuclei count: measured here: cell number, toxicity
# [4] = target: Voltage-gated potassium channel subunit beta-2 (Rattus norvegicus) (UniProt P62483); assay: inhibitors of rat Kvbeta2 reductase activity – biochemical, NADPH fluorescence, primary screen (AID 622); details: recombinant KvBeta, 4-cyanobenzaldehyde reduction, at 10 µM, stronger effect = higher value;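 also: slope of raw intensity against log time taken from 70 to 1610 s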
# Voltage-gated potassium channel subunit beta-2 (Rattus norvegicus), sequence (P62483 whole entry, looked up): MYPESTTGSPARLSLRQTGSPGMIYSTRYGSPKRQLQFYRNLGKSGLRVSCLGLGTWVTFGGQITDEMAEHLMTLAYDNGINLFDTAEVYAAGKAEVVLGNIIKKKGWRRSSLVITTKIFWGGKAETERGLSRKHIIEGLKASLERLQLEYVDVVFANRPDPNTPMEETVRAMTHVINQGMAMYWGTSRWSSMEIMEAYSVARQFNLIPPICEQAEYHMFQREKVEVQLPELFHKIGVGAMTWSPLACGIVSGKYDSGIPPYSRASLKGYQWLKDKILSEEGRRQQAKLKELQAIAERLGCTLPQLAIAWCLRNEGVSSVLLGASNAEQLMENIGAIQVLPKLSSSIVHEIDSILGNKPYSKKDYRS
# [5] = target: Voltage-gated potassium channel subunit beta-2 (Rattus norvegicus) (UniProt P62483); assay: enhancers of rat Kvbeta2 NADPH turnover – biochemical, NADPH fluorescence, primary screen (AID 623;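 active = NADPH fluorescence slope more negative than the mean of all samples by about 3 SD, 99.7% confidence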;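 also: fluorescence intensity change per second fitted from 20 to 320 s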); details: Recombinant KvBeta, NADPH fluorescence decrease slope, 10 min; at 10 µM; stronger effect = lower value
# [6] = target: Muscarinic acetylcholine receptor M4 (Homo sapiens) (UniProt P08173); assay: M4-linked GIRK flux change, two-sided – cell-based, HEK293 M4/GIRK, thallium flux, BTC-AM, M4 allosteric agonist project, primary screen (AID 625;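 active = fluorescence slope after compound addition differing from the mean of all tested samples at 99.7% confidence, mostly higher but some lower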;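 also: thallium influx through GIRK channels coupled to M4 in HEK293 cells with BTC-AM dye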); details: at 10 µM, actives lie on both sides
# Muscarinic acetylcholine receptor M4 (Homo sapiens), sequence (P08173 whole entry, looked up): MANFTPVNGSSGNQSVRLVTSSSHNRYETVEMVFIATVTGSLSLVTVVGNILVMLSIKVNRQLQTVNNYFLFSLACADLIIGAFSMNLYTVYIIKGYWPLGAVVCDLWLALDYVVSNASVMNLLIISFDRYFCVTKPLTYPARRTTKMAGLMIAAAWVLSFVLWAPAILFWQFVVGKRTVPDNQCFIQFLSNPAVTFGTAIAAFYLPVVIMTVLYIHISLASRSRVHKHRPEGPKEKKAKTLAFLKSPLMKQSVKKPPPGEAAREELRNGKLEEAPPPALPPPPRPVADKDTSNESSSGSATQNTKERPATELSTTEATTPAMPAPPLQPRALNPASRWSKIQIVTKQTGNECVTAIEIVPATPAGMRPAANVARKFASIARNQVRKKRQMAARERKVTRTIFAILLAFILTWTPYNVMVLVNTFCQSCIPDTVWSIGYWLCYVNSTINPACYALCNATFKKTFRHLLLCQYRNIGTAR
# Procedure, shortened: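 assay system = HEK293 cells with M4 receptor and GIRK channels | medium = pH 7.3 thallium assay buffer | doses = 10 µM final, single point | timing = cells overnight at 37 °C, BTC-AM loading 1 h, reads 2 min total | signal = BTC-AM fluorescence, 1 Hz kinetic reads | read-out = post-addition slope, 15–24 s, of baseline-normalized fluorescence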
# [7] = blockers of RIG-like receptor reporter activation – cell-based, Sendai virus stimulus, luciferase, 10K MLSCN set, TLR/RLR signaling modifier project, primary screen (AID 602276;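 active = inhibition at or above 50% at 10 µM; inactive = inhibition below 50%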;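 also: firefly luciferase from ISG56 promoter only with Renilla not read in this screen; 0% = Sendai virus plus DMSO and 100% = medium plus DMSO without virus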); details: HEK293 RL24 IRF3 luciferase reporter, at 10 µM, stronger effect = higher value
# [8] = TLR3 IRF3 reporter activation blockers – cell-based, poly I:C stimulus, luciferase, 10K MLSCN set, primary screen (AID 602277;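 active = inhibition of the reporter signal at or above 50%; inactive = inhibition below 50%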); details: HEK293-TLR3 RL24 IRF3 luciferase reporter, at 10 µM, stronger effect = higher value
SMILES,cell count [1],inhibition [1],inhibition of aggregation [2],nuclei count [2] [%],inhibition [3],nuclei count [3] [%],fluorescence slope [4],NADPH fluorescence slope [5],fluorescence slope [6],inhibition [7],inhibition [8]
Clc1ccc(SCCCCn2ccnc2)cc1,289,-10.4% (inactive),0.8% (inactive),101,-114% (inactive),115,-0.306 (inactive),-1.2e-05 (inactive),0.00775 (inactive),-17.8% (inactive),-10.6% (inactive)
O=C(CN(c1ccccc1)S(=O)(=O)c1ccccc1)N1CCN(Cc2ccc3c(c2)OCO3)CC1,372,4% (inactive),-11.3% (inactive),122,-23.4% (inactive),116,-0.528 (inactive),-3.2e-05 (inactive),0.00412 (inactive),13.6% (inactive),21.8% (inactive)
CCOCCn1cnc2sc(C(=O)NCC(=O)OCC)c(C)c2c1=O,425,7.9% (inactive),-1.3% (inactive),107,-256% (inactive),165,-0.55 (inactive),-2.6e-05 (inactive),0.00587 (inactive),-2.53% (inactive),-16% (inactive)
O=C1C=C(NCc2ccco2)C2(CCCCC2)O1,495,7.6% (inactive),0.6% (inactive),97.5,-229% (inactive),125,-0.569 (inactive),-5.7e-05 (inactive),0.00577 (inactive),17.4% (inactive),20.2% (inactive)
Cc1cccc(-n2nnc(C(=O)NCc3ccccc3)c2N)c1,477,2.1% (inactive),-17.4% (inactive),116,-2.7% (inactive),106,-0.461 (inactive),-0.000212 (inactive),0.0054 (inactive),9.81% (inactive),9.19% (inactive)
COc1cccc(-n2c(C)nc3c(cnn3-c3ccc(C)cc3)c2=O)c1,684,-5% (inactive),2.3% (inactive),111,-67.2% (inactive),118,-0.577 (inactive),2.9e-06 (inactive),0.00597 (inactive),-34.8% (inactive),-67.9% (inactive)
O=C(NCC1CCCO1)C1CC(c2ccc(Cl)c(Cl)c2)=NO1 (centres undefined),838,-0.7% (inactive),4.4% (inactive),103,-247% (inactive),132,-0.472 (inactive),-3.1e-05 (inactive),0.00536 (inactive),3.78% (inactive),-3.62% (inactive)
COc1ccc(C2=Nn3c(nnc3-c3cccnc3)SC2)cc1,367,-0.8% (inactive),6.7% (inactive),104,25.5% (inactive),109,-0.464 (inactive),1.1e-05 (inactive),0.00808 (inactive),5.59% (inactive),7.82% (inactive)
COc1ccc(CN2C(=O)C(O)(CC(=O)c3c(C)n[nH]c3C)c3ccccc32)cc1OC (centres undefined),264,-12.6% (inactive),-2.3% (inactive),92.8,-27.7% (inactive),97.3,-0.481 (inactive),-4.5e-05 (inactive),0.00507 (inactive),15.2% (inactive),9.8% (inactive)
COc1cc(-c2noc(-c3cccc(Cl)c3)n2)cc(OC)c1OC,778,-0.6% (inactive),-21% (inactive),103,-33.7% (inactive),113,-0.568 (inactive),2.5e-05 (inactive),0.00623 (inactive),6.15% (inactive),-21.6% (inactive)
[O-][n+]1onc2c1CCc1nnc(-c3ccccc3)cc1-2,320,-0.8% (inactive),7.5% (inactive),102,-7.3% (inactive),123,-0.598 (inactive),2.3e-05 (inactive),0.00387 (inactive),-0.775% (inactive),-6.53% (inactive)
COc1ccc(-n2ncc3c(NCc4ccccn4)ncnc32)cc1,463,-1.9% (inactive),7.6% (inactive),94,14.4% (inactive),102,-0.541 (inactive),-4e-05 (inactive),0.0051 (inactive),-12.7% (inactive),-61.6% (inactive)
CCc1c(C)nc(N)n2c(SCC(=O)N3CCCc4ccccc43)nnc12,503,14.6% (inactive),-13.3% (inactive),123,-251% (inactive),147,-0.454 (inactive),-6.5e-05 (inactive),0.00455 (inactive),20.9% (inactive),31.4% (inactive)
O=c1c2ccccc2c(C=Nc2ccc(Cl)cn2)c(O)n1-c1cc(Cl)ccc1N1CCOCC1,164,14.4% (inactive),-6.2% (inactive),83.8,-0.8% (inactive),90.3,-0.551 (inactive),-6e-05 (inactive),0.00995 (inactive),7.35% (inactive),-5.13% (inactive)
CCn1c(=O)cc(SCC(=O)Nc2ccc3c(c2)OCO3)c2ccccc21,368,3.1% (inactive),1.5% (inactive),97.6,-7.2% (inactive),115,-0.432 (inactive),4e-05 (inactive),0.00544 (inactive),-16.8% (inactive),-13.5% (inactive)
COc1cc(C(N)=O)ccc1OCc1ccccc1,364,14% (inactive),-5.1% (inactive),107,-51.6% (inactive),110,-0.472 (inactive),-7.2e-06 (inactive),0.00562 (inactive),-12.9% (inactive),-32.5% (inactive)
COCCN1CN(S(=O)(=O)c2ccccc2)c2nc3ccccc3nc21,307,8.3% (inactive),-0.3% (inactive),94.4,-47.3% (inactive),160,-0.54 (inactive),-0.000125 (inactive),0.00322 (inactive),13.6% (inactive),17.4% (inactive)
Cc1ccc2nsnc2c1S(=O)(=O)N1CCN(Cc2ccc3c(c2)OCO3)CC1,486,-13.1% (inactive),-11.5% (inactive),108,-9.8% (inactive),83.9,-0.468 (inactive),-4.9e-05 (inactive),0.00415 (inactive),12.5% (inactive),27.7% (inactive)
COc1ccc(OC)c(NC(=O)Cc2coc3ccc(C)cc23)c1,451,3.5% (inactive),3.9% (inactive),97.1,46.7% (inactive),90.5,-0.468 (inactive),-3.1e-05 (inactive),0.0049 (inactive),13.3% (inactive),16.6% (inactive)
